Published values from different studies.
Compare with care: the assays were run in different laboratories.
G protein-coupled receptor 88: G protein-coupled receptor 88 (Homo sapiens, UniProt Q9GZN0)
PRKAA1: 5'-AMP-activated protein kinase catalytic subunit alpha-1 (PRKAA1, Homo sapiens, UniProt Q13131)
CDK13: Cyclin-dependent kinase 13 (CDK13, Homo sapiens, UniProt Q14004)
Cnr2: Cannabinoid receptor 2 (Cnr2, Mus musculus, UniProt P47936)

| Compound | target | test | system | conditions | quantity | value |
| --- | --- | --- | --- | --- | --- | --- |
| C#Cc1n[nH]c2c(-c3cn([C@@H](C)c4ccccn4)c(=O)[nH]c3=O)cc(F)cc12 | Ephrin type-B receptor 1 (EPHB1, Homo sapiens, UniProt P54762) | enzyme activity, inhibitor |  | 0.1 µM | inhibition | 1.8% |
| CC[C@@H](C)COc1ccc([C@@H](CO)C(=O)N[C@H](C)c2ccccc2)cc1 | G protein-coupled receptor 88 | cAMP, agonist, TR-FRET |  |  | Emax | 96% |
| CC[C@H](NC(=O)OCc1ccccc1)C(=O)N[C@H](C(=O)N[C@@H](CC(C)C)C(=O)N(C)N(C#N)CCC(N)=O)C(C)(C)C | Procathepsin L (CTSL, Homo sapiens, UniProt P07711) | enzyme activity, inhibitor |  |  | kon | 17300 M⁻¹ s⁻¹ |
| CCCC#Cc1ccc([C@@H](CO)C(=O)N[C@H](C)c2ccccc2)cc1 | G protein-coupled receptor 88 | cAMP, agonist, TR-FRET |  |  | Emax | 92% |
| Nc1ncc(-c2nc(N3CCOCC3)nc(N3CCOCC3)n2)c(C(F)F)n1 | PRKAA1 | cell-free assay, competition with immobilised ligand |  | 10 µM | remaining binding | 91% |
| CCCc1ccc(-c2ccc([C@@H](CO)C(=O)N[C@H](C)c3ccccc3)cc2)cc1 | G protein-coupled receptor 88 | cAMP, agonist, TR-FRET |  |  | Emax | 96% |
| Cn1cc(-c2cccc(N3CCc4c(sc5c4CC(C)(C)C5)C3=O)c2CO)cc(Nc2ccncn2)c1=O | Sphingosine kinase 2 (SPHK2, Homo sapiens, UniProt Q9NRA0) | enzyme activity, inhibitor |  | 1 µM | inhibition | -1% |
| CCN1CCN(Cc2ccc(C(=O)Nc3ccc(C)c(Oc4ccc5c(c4)CC(=O)N5)c3)cc2C(F)(F)F)CC1 | CDK13 | binding, competition with immobilised ligand |  | 1 µM | remaining binding | 100% |
| Cn1cc(-c2cc(F)cc(N3CCn4c(cc5c4CCCC5)C3=O)c2CO)cc(Nc2ccc(N3CCN(C4COC4)CC3)cn2)c1=O | PRKAA1 | enzyme activity, inhibitor |  | 0.1 µM | inhibition | 0% |
| CCOC(=O)[C@](CC)(CCC[S+]([O-])CCOCCOCCNC(=O)OC(C)(C)C)NC(=O)c1ccc(C2CC2)c(Cc2ccc(F)cc2)n1 (stereo partly drawn) | Cnr2 | cAMP, agonist |  |  | Emax | 79% |
| COc1ncccc1-c1cnn2ccc(N3CCN(C(=O)OC(C)C)CC3)nc12 | Platelet-derived growth factor receptor alpha (PDGFRA, Homo sapiens, UniProt P16234) | binding, competition with immobilised ligand |  | 1 µM | remaining binding | 100% |
| Cc1nc2c(=O)n(C)c(=O)nc-2n(C)n1 | Protein disulfide-isomerase (P4HB, Homo sapiens, UniProt P07237) | thermal stability, DSF |  | 10 µM | ΔTm | -2.94 °C |
| Cc1nn(C)cc1-c1nc2c(N3CCN(Cc4ccc(Cl)cc4)CC3)c(Cl)cnc2[nH]1 | CDK13 | binding, competition with immobilised ligand |  | 1 µM | remaining binding | 77% |
| CCOC(=O)C(CC)(CCCSCCOCCOCCOCCNC(=O)OC(C)(C)C)NC(=O)c1ccc(C2CC2)c(Cc2ccc(F)cc2)n1 (stereo not drawn) | Cnr2 | cAMP, agonist |  |  | Emax | 87% |
| CCC[C@H](C)COc1ccc([C@@H](CO)C(=O)N[C@H](C)c2ccccc2)cc1 | G protein-coupled receptor 88 | cAMP, agonist, TR-FRET | CHO |  | Emax | 97% |
